The text below walks through data of ChEMBL document CHEMBL1121653, “Potential pancreatic imaging agents. Tellurium-123m labeled DL-alpha-amino-gamma-(phenyltelluro)butyric acid” (J Med Chem, 1981).

For data set [1], the system named is Rattus norvegicus. The experiment in a line: Compound was evaluated for the distribution of radioactivity in female rat liver at time interval 24 hours following intravenous administration of [123mTe]- Labeled-DL-cu-Amino-r-( phenyltel1uro) butyric Acid, expressed as mean dose per gram of tissue. The conditions noted are these: in vivo. The class given is ADME, organism-based. In short, it runs like this: (§1)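 Female Fischer 344 rats, 10–12 weeks old (180–210 g), fed ad libitum, given the 123mTe-labeled amino acid through a lateral tail vein under ether anesthesia. The basic solution was neutralized to pH ~8 with 1 N HCl and filtered (0.22 μm) before injection. Rats were decapitated at 30 min, 60 min, 4 h or 24 h. Organs were rinsed in saline and weighed, and radioactivity was counted on a Ge(Li) analyzer. Values are %dose/g, mean ± SD of 3 rats.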

The subject of data set [2] is Rattus norvegicus. The experiment in a line: Compound was evaluated for the distribution of radioactivity in female rat spleen at time interval 4 hours following intravenous administration of [123mTe]- Labeled-DL-cu-Amino-r-( phenyltel1uro) butyric Acid, expressed as mean dose per gram of tissue. The class given is ADME, organism-based. To be noted: in vivo. In short, it runs like this:
as §1

Data set [3] deals with Rattus norvegicus. The experiment in a line: Compound was evaluated for the distribution of radioactivity in female rat liver at time interval 60 minutes following intravenous administration of [123mTe]- Labeled-DL-cu-Amino-r-( phenyltel1uro) butyric Acid, expressed as mean dose per gram of tiss. The class given is ADME, organism-based. To be noted: in vivo, 1 h. The procedure, abridged: as §1

The test system of data set [4] is Rattus norvegicus. Put plainly: Compound was evaluated for the distribution of radioactivity in female rat pancreas at time interval 24 hours following intravenous administration of [123mTe]- Labeled-DL-cu-Amino-r-( phenyltel1uro) butyric Acid, expressed as mean dose per gram of tissue. The class given is ADME, organism-based. The conditions noted are these: in vivo. In short, it runs like this:
as §1

The test system of data set [5] is Rattus norvegicus. Put plainly: Compound was evaluated for the distribution of radioactivity in female rat liver at time interval 30 minutes following intravenous administration of [123mTe]- Labeled-DL-cu-Amino-r-( phenyltel1uro) butyric Acid, expressed as mean dose per gram of tiss. The class given is ADME, organism-based. To be noted: in vivo, 0.5 h. In short, it runs like this:
as §1

In data set [6] the test system is Rattus norvegicus. The experiment in a line: Compound was evaluated for the distribution of radioactivity in female rat kidneys at time interval 60 minutes following intravenous administration of [123mTe]- Labeled-DL-cu-Amino-r-( phenyltel1uro) butyric Acid, expressed as mean dose per gram of ti. The class given is ADME, organism-based, Kidney. The conditions noted are these: in vivo, 1 h. The procedure, abridged:
as §1

For data set [7], the system named is Rattus norvegicus. The experiment in a line: Compound was evaluated for the distribution of radioactivity in female rat pancreas at time interval 60 minutes following intravenous administration of [123mTe]- Labeled-DL-cu-Amino-r-( phenyltel1uro) butyric Acid, expressed as mean dose per gram of t. The class given is ADME, organism-based. The conditions noted are these: in vivo, 1 h. In short, it runs like this:
as §1

Data set [8] deals with Rattus norvegicus. The experiment in a line: Compound was evaluated for the distribution of radioactivity in female rat blood at time interval 4 hours following intravenous administration of [123mTe]- Labeled-DL-cu-Amino-r-( phenyltel1uro) butyric Acid, expressed as mean dose per gram of tissue. To be noted: in vivo. The class given is ADME, organism-based. In short, it runs like this: as §1

The test system of data set [9] is Rattus norvegicus. Put plainly: Compound was evaluated for the distribution of radioactivity in female rat spleene at time interval 24 hours following intravenous administration of [123mTe]- Labeled-DL-cu-Amino-r-( phenyltel1uro) butyric Acid, expressed as mean dose per gram of tiss. The class given is ADME, organism-based, Spleen. The conditions noted are these: in vivo. In short, it runs like this:
as §1

Data set [10] concerns Rattus norvegicus. Put plainly: Compound was evaluated for the distribution of radioactivity in female rat spleen at time interval 30 minutes following intravenous administration of [123mTe]- Labeled-DL-cu-Amino-r-( phenyltel1uro) butyric Acid, expressed as mean dose per gram of tis. The class given is ADME, organism-based. The conditions noted are these: in vivo, 0.5 h. The procedure, abridged:
as §1

Data set [11] relates to Rattus norvegicus. Put plainly: Compound was evaluated for the distribution of radioactivity in female rat kidneys at time interval 4 hours following intravenous administration of [123mTe]- Labeled-DL-cu-Amino-r-( phenyltel1uro) butyric Acid, expressed as mean dose per gram of tissu. To be noted: in vivo. The class given is ADME, organism-based, Kidney. In short, it runs like this:
as §1

The subject of data set [12] is Rattus norvegicus. The experiment in a line: Compound was evaluated for the distribution of radioactivity in female rat kidneys at time interval 30 minutes following intravenous administration in kidneys of [123mTe]- Labeled-DL-cu-Amino-r-( phenyltel1uro) butyric Acid, expressed as mean dose per. To be noted: in vivo, 0.5 h. The class given is ADME, organism-based, Kidney. The procedure, abridged: as §1

Data set [13] relates to Rattus norvegicus. The experiment in a line: Compound was evaluated for the distribution of radioactivity in female rat blood at time interval 24 hours following intravenous administration of [123mTe]- Labeled-DL-cu-Amino-r-( phenyltel1uro) butyric Acid, expressed as mean dose per gram of tissue. The class given is ADME, organism-based. To be noted: in vivo. In short, it runs like this:
as §1

In data set [14] the test system is Rattus norvegicus. Put plainly: Compound was evaluated for the distribution of radioactivity in female rat liver at time interval 4 hours following intravenous administration of [123mTe]- Labeled-DL-cu-Amino-r-( phenyltel1uro) butyric Acid, expressed as mean dose per gram of tissue. To be noted: in vivo. The class given is ADME, organism-based. In short, it runs like this: as §1

In data set [15] the test system is Rattus norvegicus. The experiment in a line: Compound was evaluated for the distribution of radioactivity in female rat blood at time interval 60 minutes following intravenous administration of [123mTe]- Labeled-DL-cu-Amino-r-( phenyltel1uro) butyric Acid, expressed as mean dose per gram of tiss. The class given is ADME, organism-based. The conditions noted are these: in vivo, 1 h. In short, it runs like this:
as §1

Data set [16] deals with Rattus norvegicus. Put plainly: Compound was evaluated for the distribution of radioactivity in female rat pancreas at time interval 30 minutes following intravenous administration of [123mTe]- Labeled-DL-cu-Amino-r-( phenyltel1uro) butyric Acid, expressed as mean dose per gram of t. The class given is ADME, organism-based. The conditions noted are these: in vivo, 0.5 h. The procedure, abridged:
as §1

For data set [17], the system named is Rattus norvegicus. The experiment in a line: Compound was evaluated for the distribution of radioactivity in female rat kidneys at time interval 24 hours following intravenous administration of [123mTe]- Labeled-DL-cu-Amino-r-( phenyltel1uro) butyric Acid, expressed as mean dose per gram of tiss. The conditions noted are these: in vivo. The class given is ADME, organism-based, Kidney. The procedure, abridged:
as §1

Data set [18] has as its system Rattus norvegicus. The experiment in a line: Compound was evaluated for the distribution of radioactivity in female rat blood at time interval 30 minutes following intravenous administration of [123mTe]- Labeled-DL-cu-Amino-r-( phenyltel1uro) butyric Acid, expressed as mean dose per gram of tiss. The class given is ADME, organism-based. The conditions noted are these: in vivo, 0.5 h. The procedure, abridged: as §1

In data set [19] the test system is Rattus norvegicus. Put plainly: Compound was evaluated for the distribution of radioactivity in female rat pancreas at time interval 4 hours following intravenous administration of [123mTe]- Labeled-DL-cu-Amino-r-( phenyltel1uro) butyric Acid, expressed as mean dose per gram of tiss. The class given is ADME, organism-based. The conditions noted are these: in vivo. In short, it runs like this:
as §1

In data set [20] the test system is Rattus norvegicus. The experiment in a line: Compound was evaluated for the distribution of radioactivity in female rat spleen at time interval 60 minutes following intravenous administration of [123mTe]- Labeled-DL-cu-Amino-r-( phenyltel1uro) butyric Acid, expressed as mean dose per gram of tis. The class given is ADME, organism-based. The conditions noted are these: in vivo, 1 h. The procedure, abridged: as §1

For the compound `NC(CC[Te]c1ccccc1)C(=O)O` (stereo not given), the Dose with Rattus norvegicus [1] amounted to 2.139%; in the data set on Rattus norvegicus [2], 0.234%; with Rattus norvegicus [3], 0.534%; in the data set with Rattus norvegicus [4] it was 0.334%; with Rattus norvegicus [5], 0.32%; with Rattus norvegicus [6] it was 2.628%. Moreover, the Dose in the data set on Rattus norvegicus [7] worked out at 0.654%; with Rattus norvegicus [8] it was 0.451%; with Rattus norvegicus [9], 0.28%; in the data set with Rattus norvegicus [10], 0.129%; in the data set on Rattus norvegicus [11] it was 2.169%; with Rattus norvegicus [12], 1.019%. Also, the Dose in the data set on Rattus norvegicus [13] is listed as 0.485%; with Rattus norvegicus [14] it was 1.046%; in the data set on Rattus norvegicus [15], 0.497%; in the data set on Rattus norvegicus [16] it was 0.206%; in the data set on Rattus norvegicus [17] it was 1.489%; with Rattus norvegicus [18], 0.208%. For the same compound, the values for the Dose in the data set on Rattus norvegicus [19] and in the data set with Rattus norvegicus [20] were 0.434% and 0.238%, respectively.
